# High-throughput results from PubChem.
# FN deposit inh: fibronectin deposition inhibition; actives 0.086% (n = 350,000); AH1F fibroblasts, Alexa488-fibronectin deposition fluorescence, overnight; inhibition, % at 12.6 µM;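 active = mean inhibition across replicates of 30% or more, regardless of how many single replicates reach that level; inconclusive = mean under 30% yet at least half of replicates reach 30%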;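 note: positive control wells lacked labelled fibronectin entirely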
#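 Measured by – fluorescence 485/525 nm · System – AH1F fibroblast monolayer, labelled fibronectin deposition · Amount – 10000 cells per well · Buffer or medium – serum-reduced DMEM (2% serum) · Doses – single dose, pinned · Also added – fluorescent fibronectin at 24 nM final · Schedule – 1 h cell attachment, overnight exposure to compound and label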
# EWS-Fli inh: EWS/Fli transcriptional activity inhibition. AID 651661. A673 NR0B1-luciferase reporter, viability-normalised. inhibition, % at 12.6 µM. actives 0.67% (n = 350,000);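 active = mean inhibition of at least 50% after viability correction, with every replicate also passing that limit; inconclusive = mean reaches 50% but only one of two replicates passes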;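 note: firefly luciferase signal divided by Alamar Blue viability fluorescence both relative to DMSO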
# PGC1a acetyl inh: modulators of PGC1a acetylation; U2OS PGC1a acetylation, AlphaScreen anti-acetyl-lysine; with virally co-expressed GCN5 acetyltransferase; inhibition, % at 15.6 µM; AID 651687; actives 0.17% (n = 350,000);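 active = every replicate shows inhibition of at least 40%; inconclusive = mean inhibition at least 40% but some replicate below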;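 note: 0% = neutral control wells and 100% = positive control wells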
# PAX8 reporter: inhibitors of PAX8 transcriptional activity in RMG-I cells; RMG-I TPO-luciferase reporter, SteadyGlo, 24 h; inhibition, % at 12.6 µM; actives 1.2% (n = 360,000);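 active = mean replicate inhibition at least 60% with every replicate also reaching 60%; inconclusive = only one of the two criteria is met; inactive = mean below 60% and not all replicates reaching 60%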;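 note: luciferase light reporting Pax8 driven TPO promoter activity; plate controls were median of neutral control wells for no effect and mitoxantrone controls for full effect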
# FGF22 binding: shifts melting point of recombinant human FGF22; Q9HCT0; recombinant FGF22 thermal shift, SYPRO orange fluorescence; percent of sucrose octasulfate shift, DMSO zero; activity (Tm shift, normalised), % at 9.99 µM; actives 1.5% (n = 340,000);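 active = mean Tm shift, scaled 0 neutral to 100 positive control, at about 1.3% or above, every replicate too, limit read from the data; inconclusive = no clear call, values can overlap the other calls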
# Target sequence (Q9HCT0 whole entry, looked up): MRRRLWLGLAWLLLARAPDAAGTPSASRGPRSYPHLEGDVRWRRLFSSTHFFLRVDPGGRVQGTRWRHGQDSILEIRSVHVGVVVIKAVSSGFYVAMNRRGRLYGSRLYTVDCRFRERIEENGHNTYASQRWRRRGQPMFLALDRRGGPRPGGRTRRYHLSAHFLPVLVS
# Env fusion inh: blocks HIV Env-driven cell-cell fusion; inhibition, % at 12.3 µM; HeLa-JRFL Env/CEM21 cell fusion, luciferase; AID 651610; actives 1.1% (n = 360,000);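 active = mean replicate inhibition score of at least 50 and every replicate individually at or above 50; inconclusive = only one of the two criteria met; inactive = mean below 50 and not all replicates reaching 50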;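 note: 0% = plate neutral controls and 100% = maraviroc near 300 nM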
# Starred values were filed as active, the others as inactive; ? = inconclusive; / = not tested or not shown; [ ] = remark or other dose. An excerpt weighted towards active compounds, which were near 3.1% of everything screened.
SMILES,FN deposit inh,EWS-Fli inh,PGC1a acetyl inh,PAX8 reporter,FGF22 binding,Env fusion inh
O=C(C[n+]1cccc2ccccc21)c1ccc(NC(=O)c2ccccc2)cc1,9,6,/,32,43,-13
CC(O)CNCc1ccc(Cl)cc1Cl (stereo unspecified),-5,-1,/,1,45*,9
COc1cc(C)ccc1OCC(=O)OCC(=O)c1[nH]c(C)c(C(C)=O)c1C,-1,-4,10,/,0,10
Cc1cccc(C)c1NC(=O)C1(N2C(=O)CC2c2ccccc2)CCCCC1 (stereo unspecified),-2,0,/,7,44*,35
COc1ccc(/C=N/n2cnc3c([nH]c4ccc(C)cc43)c2=O)cc1CN1CCCC1,0,59*,4,20,0,10
C[C@@H]1CN([C@H](C)CO)C(=O)c2cc(C#CCN(C)C)cnc2O[C@@H]1CN(C)Cc1ccc(F)cc1,-7,-6,5,/,0,13[16.7 µM]
C[C@@H]1CN([C@H](C)CO)C(=O)CCCn2nncc2CO[C@H]1CN(C)C(=O)Nc1ccnc(N2CCOCC2)c1,1,-4,-3,-6,0,7
CS(=O)(=O)N1CCN(c2ccc(NC(=S)NC(=O)c3cccs3)cc2)CC1,-1,6,-12,-11,44*,13
COC1=C(C)C(=O)C2=C(C1=O)C1C3CC4=C(C(=O)C(OC)=C(C)C4=O)C(CNC(=O)C(C)=O)N3C(C#N)C(C2)N1C (stereo unspecified),-4,32,42,106*,0,64*
Nc1ncc(Br)cc1S(=O)(=O)NCCC(=O)Nc1cccc(Cl)c1,/,/,/,/,0,59*
c1ccc(Cn2c(NCc3ccccn3)nc3ccccc32)cc1,3,3,/,-19,43*,5
C[C@H]1CN([C@@H](C)CO)C(=O)c2cccc(NC(=O)C3CC3)c2O[C@@H]1CN(C)S(=O)(=O)c1cccs1,/,-5,-3,11,0,21[16.7 µM]
C=CCNc1nc(C(=O)OCC)nc2ccccc12,0,-1,/,-30,0,-3
C[C@@H]1CN([C@@H](C)CO)C(=O)c2cc(NC(=O)C3CCCCC3)ccc2O[C@H]1CN(C)Cc1ccc(-c2ccccc2)cc1,30*,8,-10,/,0,/
CC(/C=N/NC(=O)c1nnn(-c2nonc2N)c1CN(C)C)=C\c1ccco1,-3,8,3,15,0,14
Cc1cc(C)n(-c2ccc(F)cc2)c(=O)c1C(=O)O,19,/,4,-3,/,12
C[C@@H]1CN([C@@H](C)CO)C(=O)Cc2cc(NC(=O)Nc3ccccc3)ccc2O[C@H]1CN(C)Cc1ccc(C(F)(F)F)cc1,/,18,-2,/,0,26[16.7 µM]
C[C@H](CO)N1C[C@H](C)[C@@H](CN(C)C(=O)C2CCOCC2)Oc2ncc(-c3ccccc3F)cc2C1=O,/,4,-9,-6,0,-8[16.7 µM]
CC(C)NC(=O)Nc1ccc2c(c1)C(=O)N([C@@H](C)CO)C[C@@H](C)[C@H](CN(C)C(=O)c1ccccc1)OCCCC[C@@H](C)O2,/,3,0,-6,1,-3[16.7 µM]
C[C@H](CO)N1C[C@H](C)[C@@H](CN(C)Cc2ccccc2)Oc2cc(-c3ccccc3)ccc2S1(=O)=O,7,18,14,/,/,46[16.7 µM]
CCCNC(=O)C[C@H]1CC[C@H]2[C@@H](COC[C@@H](O)CN2C(=O)C2CCOCC2)O1,3,30,5,-3,0,/
O=C(CN(c1cccc(C(F)(F)F)c1)S(=O)(=O)c1ccc(Cl)c([N+](=O)[O-])c1)NCc1ccccc1,9,/,0,27,/,-28
O=C(Nc1cc(Sc2nc3ccccc3s2)cc([N+](=O)[O-])c1)c1ccccc1F,15*,/,-17,/,/,-11
Cc1ccc(C(=O)N2CCCCC2)cc1NC1=C(Cl)C(=O)N(Cc2ccccc2)C1=O,2,15,/,72*,0,-51
Cn1c(=O)c2c(nc(Oc3ccc4ccccc4c3)n2C)n(C)c1=O,6,/,17,/,/,102*
SMILES,FN deposit inh,EWS-Fli inh,PGC1a acetyl inh,PAX8 reporter,FGF22 binding,Env fusion inh
C[C@@H]1CN([C@@H](C)CO)C(=O)Cc2cc(NS(=O)(=O)c3ccc(Cl)cc3)ccc2O[C@H]1CN(C)Cc1ccc(Oc2ccccc2)cc1,11,-23,-7,106*,0,?
CN1C(=O)c2cc(NC(=O)NC3CCCC3)ccc2OC[C@H]2O[C@H](CC(=O)NC3CCC3)CC[C@@H]21,-7,-5,0,-7,0,-4[16.7 µM]
CO[C@@H]1CN(C)C(=O)c2cc(NC(=O)C3CCC3)ccc2OC[C@@H](C)N(Cc2cccnc2)C[C@@H]1C,-9,-1,-5,7,0,/
C[C@@H]1CN([C@H](C)CO)C(=O)c2cc(C#CCN(C)C)cnc2O[C@@H]1CN(C)S(C)(=O)=O,1,-14,-4,/,0,-11[16.7 µM]
Cc1cccc(CN2CCSCCS2(=O)=O)c1,-5,-4,/,1,0,61*
Cc1cccc(N2CCN(Cc3cn(C)nc3-c3ccccc3F)CC2)n1,5,59*,-1,12,0,2
C[C@H]1CN([C@@H](C)CO)S(=O)(=O)c2ccc(C#CC3CCCC3)cc2O[C@H]1CN(C)Cc1cncnc1,-1,52*,-7,-11,/,7[16.7 µM]
CCCn1c(=S)[nH]c2cc(C(=O)N3CCc4ccccc43)ccc2c1=O,5,/,-5,/,/,29
CCOC(=O)c1cc([N+](=O)[O-])c([N+](=O)[O-])cc1NC(C)=O,-2,62*,-2,23,0,/
CCc1cc(-c2[nH]ncc2-c2ccc(OC)cc2)c(O)cc1O,1,-15,/,13,0,13
C[C@@H]1CN([C@@H](C)CO)C(=O)c2c(c3ccccc3n2C)-c2ccccc2CO[C@H]1CN(C)Cc1cccc(C(F)(F)F)c1,-15,11,-20,/,0,57*[16.7 µM]
Cc1cccc(C)c1N=Cc1c(C(F)(F)F)[nH][nH]c1=O,-16,4,/,-5,43*,-17
O=C(NC(=S)Nc1ccc(N2CCCCC2)cc1)c1cccs1,/,/,0,/,/,-240
COc1ccc(N(C(=O)c2ccco2)C(C(=O)NC2CCCC2)c2ccc(OC)c(OC)c2)cc1 (stereo unspecified),2,3,-9,10,0,55*
